Measured values collected from several papers.
Protocols differ between the studies behind these lines.
JAK3 JH1: Tyrosine-protein kinase JAK3, JH1 (JAK3, Homo sapiens, UniProt P52333)
JAK3: Tyrosine-protein kinase JAK3 (JAK3, Homo sapiens, UniProt P52333)

Compound | target | test | setting | measurement | result
Nc1ncnc2occ(-c3ccc(NC(=O)Nc4cc(C(F)(F)F)ccc4F)cc3)c12 | JAK3 JH1 | cell-free assay, inhibitor | 20 µM | remaining signal | 4.3%
CCOc1cc(-c2nncn2C)ccc1Nc1ncc2cc(C)nc(NCC(C)(C)C)c2n1 | JAK3 | enzyme activity, inhibitor, FRET | 1 µM | inhibition | < 15%
COc1cc2nccc(Oc3ccc(NC(=O)c4c5n(n(-c6ccc(F)cc6)c4=O)CCCC5)cc3)c2cc1OC | JAK3 | enzyme activity, inhibitor | 0.1 µM | inhibition | -18%
O=C(Nc1cnn(-c2csc(C(=O)NC3COC3)c2)c1)Nc1ccccc1Cl | JAK3 | enzyme activity, inhibitor | 5 µM | remaining activity | 102%
CC(C)(C)c1nc2c(s1)c1nc(N)ncc1c1ccc(NS(=O)(=O)c3c(F)cccc3F)c(F)c12 | JAK3 | enzyme activity, inhibitor, radiometric | 1 µM | remaining activity | 100%
CCN(CC)c1ccc(C2=NNC(=O)CC2C)cc1[N+](=O)[O-] (stereo not shown) | JAK3 | enzyme activity, inhibitor | 10 µM | remaining activity | 134%
Oc1ccc(-c2nc(-c3ccncc3)c(-c3ccc(F)cc3)[nH]2)cc1 | JAK3 | cell-free assay | 0.5 µM | remaining signal | 95.8%
Cc1ccc(Nc2nccc(N(C)c3ccc4c(C)n(C)nc4c3)n2)cc1S(N)(=O)=O | JAK3 | enzyme activity, inhibitor | 0.3 µM | inhibition | 11%
NS(=O)(=O)c1cc(NC(=O)Cc2ccccc2)ccc1Oc1cccc(Cl)c1 | JAK3 JH1 | cell-free assay, competition with immobilised ligand | 1 µM | remaining binding | 96%
C=CC(=O)Nc1cc(Nc2nccc(Nc3cc(Cl)c(F)cc3C(C)(C)O)n2)c(OC)cc1N1CC[C@@H](N(C)C)C1 | JAK3 | enzyme activity, inhibitor | 1 µM | inhibition | 24%
O=C(O)c1cc(-c2ccc(C3CCNCC3)cc2)c2ccc(-c3ccc(C(F)(F)F)cc3)cc2c1 | JAK3 JH1 | cell-free assay, competition with immobilised ligand | 1 µM | remaining binding | 100%
Cc1cnc(NC2CCOCC2)nc1-n1cnc(C(=O)NC(CN)c2cc(F)cc(Cl)c2)c1 (stereo not shown) | JAK3 | enzyme activity, inhibitor, radiometric | 1 µM | remaining activity | 118%
C[C@H]1CCN(c2nccc(-c3cnn4ncccc34)n2)C1 | JAK3 JH1 | cell-free assay | 1 µM | remaining signal | 84%
CS(=O)(=O)Nc1cccc(-c2csc(NC(=O)CSc3nc4nccnc4c(=O)n3CCc3ccccc3)n2)c1 | JAK3 | enzyme activity, inhibitor | 10 µM | inhibition | 1%
CN(c1nccc(-c2cnn3ncccc23)n1)C1CC1 | JAK3 JH1 | cell-free assay | 1 µM | remaining signal | 100%
O=C(O)[C@@H]1[C@@H](Cn2nnc3ccccc3c2=O)CC[C@H]1C(=O)c1ccc(OCCC2CCOCC2)cc1 | JAK3 JH1 | cell-free assay, competition with immobilised ligand | 1 µM | remaining binding | 95%
c1cnn2ncc(-c3ccnc(N4CCC45COC5)n3)c2c1 | JAK3 JH1 | cell-free assay | 1 µM | remaining signal | 68%
CC1=C(C#N)[C@@H](c2ccc3[nH]nc(C)c3c2)C(C#N)=C(c2ccc(Cl)cc2)N1 | JAK3 JH1 | cell-free assay, competition with immobilised ligand | 1 µM | remaining binding | 100%
COc1cc2ncnc(Nc3ccc(F)c(Cl)c3)c2cc1OCCCN1CCOCC1 | JAK3 | cell-free assay | 0.5 µM | remaining signal | 96.6%
O=C(NCCCC1CCCCC1)c1ccc(CNC(=O)c2cnn(-c3ccccc3)c2C(F)(F)F)cc1 | JAK3 JH1 | cell-free assay, competition with immobilised ligand | 0.1 µM | remaining binding | 100%
Cc1sc(C(=O)NC2COC2)cc1-n1cc(NC(=O)Nc2c(F)cccc2Cl)cn1 | JAK3 | enzyme activity, inhibitor | 10 µM | remaining activity | 96.7%
COc1cc(Cl)c(C(=O)N[C@@H](CN[C@H]2CC[C@@H](N)CC2)Cc2ccc(C#N)cc2)cc1-c1ccc(CN[C@H](C)c2ccc(C)cc2)o1 | JAK3 | enzyme activity, inhibitor | 1 µM | remaining activity | 101%
O=C(Nc1cnc(Oc2ccc(F)cc2)nc1)N1CCc2ncccc2[C@@H]1c1ccc(F)cc1 | JAK3 JH1 | cell-free assay, competition with immobilised ligand | 1 µM | remaining binding | 91%
O=C1NC(=O)c2cc(Nc3ccc(F)cc3)c(Nc3ccc(F)cc3)cc21 | JAK3 | cell-free assay | 0.5 µM | remaining signal | 93.9%
CCS(=O)(=O)c1cc2cc(C[C@](O)(CC(C)(C)c3ccc(F)cc3C(N)=O)C(F)(F)F)[nH]c2cn1 | JAK3 JH1 | cell-free assay, competition with immobilised ligand | 1 µM | remaining binding | 72%
CCN(CC)CCNC(=O)c1c(C)[nH]c(/C=C2\C(=O)Nc3ccc(F)cc32)c1C | JAK3 | enzyme activity, inhibitor | 10 µM | inhibition | 69%
CCc1ccccc1C(=O)Nc1n[nH]c2c(C)c(F)c(C3C(C#N)=C(C)N(C)C(C)=C3C#N)cc12 | JAK3 JH1 | cell-free assay, competition with immobilised ligand | 1 µM | remaining binding | 79%
COc1cc2ncnc(Nc3ccc(Oc4ccccc4)cc3C)c2cc1OC | JAK3 | enzyme activity, inhibitor | 1 µM | inhibition | -6%
